Reference: ChEMBL document CHEMBL1671832, “Discovery of novel cyanamide-based inhibitors of cathepsin C” (ACS Med Chem Lett, 2011)

What was measured:
[1] = biological target: T1, Cathepsin K (Homo sapiens, UniProt P43235); assay: Inhibition of human recombinant cathepsin K after 1 hr
T1 sequence (P43235 whole entry): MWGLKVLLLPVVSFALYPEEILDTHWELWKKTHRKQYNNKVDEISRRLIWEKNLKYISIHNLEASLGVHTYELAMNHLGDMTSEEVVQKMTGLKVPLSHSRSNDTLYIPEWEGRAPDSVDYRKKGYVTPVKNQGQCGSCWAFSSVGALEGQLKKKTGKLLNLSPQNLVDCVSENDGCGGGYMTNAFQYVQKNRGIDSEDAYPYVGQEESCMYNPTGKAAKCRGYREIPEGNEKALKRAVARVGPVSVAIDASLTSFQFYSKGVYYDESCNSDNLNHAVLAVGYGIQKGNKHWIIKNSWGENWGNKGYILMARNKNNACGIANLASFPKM

[2] = Metabolic stability in rat plasma assessed as compound remaining after 30 mins by HPLC analysis; assay type: ADME, cell-free; conditions: read-out: Stability
Summary of the method: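 Compound was incubated in rat plasma for 30 min, then % compound remaining was determined. Values are the mean of two or more independent assays.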

[3] = biological target: Cathepsin B (Homo sapiens, UniProt P07858); assay: Inhibition of human recombinant cathepsin B after 1 hr
[4] = biological target: Dipeptidyl peptidase 1 (Homo sapiens, UniProt P53634); assay: Inhibition of human recombinant cathepsin C after 1 hr
[5] = biological target: Cathepsin S (Homo sapiens, UniProt P25774); assay: Inhibition of human recombinant cathepsin S after 1 hr
[6] = biological target: Procathepsin L (Homo sapiens, UniProt P07711); assay: Inhibition of human recombinant cathepsin L after 1 hr
[7] = system: Plasma; assay: Metabolic stability in rat plasma in presence of broad spectrum esterase inhibitor; assay type: ADME, cell-free
[8] = system: Plasma; assay: Metabolic stability in rat plasma in presence of glutathione; assay type: ADME, cell-free
[9] = system: Plasma; assay: Metabolic stability in rat plasma in presence of free cysteine; assay type: ADME, cell-free
[10] = system: Plasma; assay: Metabolic stability in rat plasma in presence of rat serum albumin; assay type: ADME, cell-free
[11] = Bioavailability in dog at 5 mg/kg, iv and 10 mg/kg, po; assay type: ADME, organism-based, Canis lupus familiaris; conditions: in vivo
[12] = Volume of distribution at steady state in dog at 5 mg/kg, iv and 10 mg/kg, po; assay type: ADME, organism-based, Canis lupus familiaris; conditions: in vivo, read-out: Vdss
[13] = system: Mus musculus; assay: In vivo inhibition of cathepsin C in C57BL/6J mouse lung homogenates assessed as cleavage of H-Gly-Arg)2 R110 at 30 mg/kg administered intranasally after 0.5 hrs; assay type: functional; parameters: scale not given: the % may be the effect or the level left
[14] = Plasma clearance in mouse at 5 mg/kg, iv and 20 mg/kg, po; assay type: ADME, organism-based
[15] = Half life in dog at 5 mg/kg, iv and 10 mg/kg, po; assay type: ADME, organism-based, Canis lupus familiaris; conditions: in vivo
[16] = Volume of distribution at steady state in rat at 1 mg/kg, iv and 2 mg/kg, po; assay type: ADME, organism-based; conditions: in vivo, read-out: Vdss
[17] = system: Rattus norvegicus; assay: Bioavailability in rat at 1 mg/kg, iv and 2 mg/kg, po; assay type: ADME, organism-based; conditions: in vivo
[18] = system: Rattus norvegicus; assay: AUC in rat at 2 mg/kg, po; assay type: ADME, organism-based, Plasma; parameters: dose 2 mg/kg, route oral; conditions: in vivo
[19] = Volume of distribution at steady state in mouse at 5 mg/kg, iv and 20 mg/kg, po; assay type: ADME, organism-based; conditions: in vivo, read-out: Vdss
[20] = system: Mus musculus; assay: In vivo inhibition of cathepsin C in C57BL/6J mouse lung homogenates assessed as cleavage of H-Gly-Arg)2 R110 at 30 mg/kg, po after 0.5 hrs; assay type: functional; parameters: scale not given: the % may be the effect or the level left
Summary of the method: (§1)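 Oral dose of 30 mg/kg to C57BL/6J mice, n = 5 per group. Crude lung homogenate was taken at 0.5, 1.5 and 3 h. Cathepsin C activity was measured by cleavage of (H-Gly-Arg)2 R110 at 10 μM and expressed as % inhibition.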

[21] = Bioavailability in mouse at 5 mg/kg, iv and 20 mg/kg, po; assay type: ADME, organism-based; conditions: in vivo
[22] = Half life in mouse at 5 mg/kg, iv and 20 mg/kg, po; assay type: ADME, organism-based; conditions: in vivo
[23] = system: Mus musculus; assay: In vivo inhibition of cathepsin C in C57BL/6J mouse plasma assessed as cleavage of H-Gly-Arg)2 R110 at 30 mg/kg, po after 30 mins; assay type: functional; parameters: scale not given: the % may be the effect or the level left
Summary of the method: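 Female/male not stated; mice dosed orally at 30 mg/kg (n = 5). Plasma cathepsin C activity was read as cleavage of (H-Gly-Arg)2 R110 substrate at 10 μM, sampled 30 min post-dose as part of a time course.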

[24] = system: Mus musculus; assay: In vivo inhibition of cathepsin C in C57BL/6J mouse lung homogenates assessed as cleavage of H-Gly-Arg)2 R110 at 30 mg/kg, po after 1.5 hrs; assay type: functional; parameters: scale not given: the % may be the effect or the level left; summary of the method: as §1
[25] = system: Mus musculus; assay: In vivo inhibition of cathepsin C in C57BL/6J mouse lung homogenates assessed as cleavage of H-Gly-Arg)2 R110 at 30 mg/kg administered intranasally after 3 hrs; assay type: functional; parameters: scale not given: the % may be the effect or the level left
[26] = system: Mus musculus; assay: In vivo inhibition of cathepsin C in C57BL/6J mouse lung homogenates assessed as cleavage of H-Gly-Arg)2 R110 at 30 mg/kg, po after 3 hrs; assay type: functional; parameters: scale not given: the % may be the effect or the level left; summary of the method: as §1
[27] = Half life in rat at 1 mg/kg, iv and 2 mg/kg, po; assay type: ADME, organism-based; conditions: in vivo
[28] = system: Mus musculus; assay: In vivo inhibition of cathepsin C in C57BL/6J mouse lung homogenates assessed as cleavage of H-Gly-Arg)2 R110 at 30 mg/kg administered intranasally after 1.5 hrs; assay type: functional; parameters: scale not given: the % may be the effect or the level left
[29] = Plasma clearance in dog at 5 mg/kg, iv and 10 mg/kg, po; assay type: ADME, organism-based, Canis lupus familiaris
[30] = AUC in dog at 10 mg/kg, po; assay type: ADME, organism-based, Canis lupus familiaris; parameters: dose 10 mg/kg, route oral; conditions: plasma

Dipeptidyl peptidase 1, sequence (P53634 25-134 limits assumed): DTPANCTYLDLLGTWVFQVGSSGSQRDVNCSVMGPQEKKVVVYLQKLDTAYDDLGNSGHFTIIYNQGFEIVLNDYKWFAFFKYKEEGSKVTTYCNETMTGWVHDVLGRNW
Dipeptidyl peptidase 1, sequence (P53634 231-394 limits assumed): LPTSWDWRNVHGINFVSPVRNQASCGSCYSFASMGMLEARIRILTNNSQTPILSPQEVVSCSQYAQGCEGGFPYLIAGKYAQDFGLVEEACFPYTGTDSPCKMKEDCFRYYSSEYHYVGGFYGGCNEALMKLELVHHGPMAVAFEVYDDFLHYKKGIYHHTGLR
Dipeptidyl peptidase 1, sequence (P53634 395-463 limits assumed): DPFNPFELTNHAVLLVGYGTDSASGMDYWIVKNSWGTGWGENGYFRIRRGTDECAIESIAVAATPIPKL
Procathepsin L, sequence (P07711 whole entry): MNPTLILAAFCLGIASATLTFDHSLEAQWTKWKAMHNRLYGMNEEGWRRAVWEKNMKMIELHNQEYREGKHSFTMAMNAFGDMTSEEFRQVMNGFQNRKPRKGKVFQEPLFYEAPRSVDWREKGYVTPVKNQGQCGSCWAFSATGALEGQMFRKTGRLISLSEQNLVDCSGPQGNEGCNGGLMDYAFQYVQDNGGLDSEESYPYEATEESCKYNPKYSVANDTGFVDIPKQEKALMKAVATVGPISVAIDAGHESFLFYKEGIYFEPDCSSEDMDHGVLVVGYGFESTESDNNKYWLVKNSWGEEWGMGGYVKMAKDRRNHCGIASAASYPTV
Cathepsin S, sequence (P25774 whole entry): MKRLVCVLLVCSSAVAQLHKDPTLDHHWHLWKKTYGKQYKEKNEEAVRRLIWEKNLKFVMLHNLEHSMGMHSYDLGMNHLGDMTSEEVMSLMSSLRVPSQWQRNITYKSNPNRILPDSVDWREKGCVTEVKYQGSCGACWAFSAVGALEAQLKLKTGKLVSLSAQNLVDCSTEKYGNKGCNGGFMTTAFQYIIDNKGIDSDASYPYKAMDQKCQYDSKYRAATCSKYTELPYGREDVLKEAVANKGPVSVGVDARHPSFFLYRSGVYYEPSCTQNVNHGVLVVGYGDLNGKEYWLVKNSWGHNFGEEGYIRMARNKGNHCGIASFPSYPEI

SMILES	IC50 [1]	remaining at 0.5 h [2]	IC50 [3]	IC50 [4]	IC50 [5]	IC50 [6]	other results
N#CN1CCC(CCc2ccccc2)C1 (centres undefined)	1260 nM	13%	5010 nM	2000 nM	1580 nM	631 nM	
N#CN1CCCC(CCc2ccccc2)C1 (centres undefined)	10000 nM			> 25100 nM	7940 nM		
N#CN1CC[C@H](NS(=O)(=O)c2ccccc2)C1	31.6 nM	48%	3980 nM	316 nM	501 nM		
N#CN1CC[C@@H](NS(=O)(=O)c2ccccc2)C1	200 nM	30%	10000 nM	316 nM	1580 nM		
N#CN1CC[C@@H](NC(=O)c2ccc(F)cc2)C1	63.1 nM		3980 nM	2510 nM	12600 nM		
N#CN1CC[C@@H](NC(=O)Nc2ccccc2)C1			1260 nM	1000 nM	3980 nM	1260 nM	
N#CN1CC[C@@H](NS(=O)(=O)c2cccc(Br)c2)C1	7.94 nM	18%	6310 nM	7.94 nM	316 nM	39.8 nM	Stability [7]: Stable; Stability [8]: Stable; Stability [9]: Stable; Stability [10]: Stable
COc1ccc(OC)c(S(=O)(=O)N[C@@H]2CCN(C#N)C2)c1	79.4 nM	23%	12600 nM	10 nM	2000 nM	1260 nM	
N#CN1CC[C@@H](NS(=O)(=O)c2cc(Br)ccc2Br)C1	2 nM	18%	1580 nM	< 0.398 nM	126 nM	25.1 nM	
O=CN1CC[C@@H](NS(=O)(=O)c2cccc(Br)c2)C1	5010 nM	95%	> 25100 nM	> 25100 nM	> 25100 nM	12600 nM	
CC(C)(C)OC(=O)N1CC[C@@H](NS(=O)(=O)c2cccc(Br)c2)C1	> 25100 nM	≥ 100%	> 25100 nM	> 25100 nM	> 25100 nM	> 25100 nM	
C[C@@H]1C[C@@H](NS(=O)(=O)c2cccc(Br)c2)CN1C#N	1000 nM	45%	> 25100 nM	15800 nM	15800 nM	2510 nM	
COc1ccc(OC)c(S(=O)(=O)N[C@@H]2C[C@@H](C)N(C#N)C2)c1	> 25100 nM	88%	> 25100 nM	> 25100 nM	> 25100 nM	> 25100 nM	
C[C@H]1C[C@@H](NS(=O)(=O)c2cccc(Br)c2)CN1C#N	251 nM		> 25100 nM	158 nM	3980 nM	3160 nM	
COc1ccc(OC)c(S(=O)(=O)N[C@@H]2C[C@H](C)N(C#N)C2)c1	631 nM		> 25100 nM	126 nM	15800 nM	3160 nM	
C[C@H]1C[C@@H](NS(=O)(=O)c2cc(Br)ccc2Br)CN1C#N	39.8 nM	88%	> 25100 nM	3.16 nM	1000 nM	501 nM	bioavailability [11]: 20%; Vd [12]: 1.3 L/kg; Activity [13]: 53%; clearance [14]: 16 mL/min/kg; half-life [15]: 42 min; Vd [16]: 3.1 L/kg; F [17]: 8%; AUC [18]: 7 ng·h/mL; Vd [19]: 0.4 L/kg; Activity [20]: 32%; bioavailability [21]: 1%; half-life [22]: 12 min; Activity [23]: 35%; Activity [24]: 16%; Activity [25]: 85%; Activity [26]: 28%; half-life [27]: 12 min; Activity [28]: 66%; clearance [29]: 29 mL/min/kg; AUC [30]: 1180 ng·h/mL
N#CN1CCCC1 [CYANO-PYRROLIDINE]	3980 nM		> 25100 nM	> 25100 nM	25100 nM	1580 nM	
